According to ChEMBL document CHEMBL5120742, “Multi-target weapons: diaryl-pyrazoline thiazolidinediones simultaneously targeting VEGFR-2 and HDAC cancer hallmarks” (RSC Med Chem, 2021):

What was measured:
[1] = biological target: T1, Histone deacetylase 8 (Homo sapiens) (UniProt Q9BY41); assay: Inhibition of recombinant human N-terminal His6-SUMO-tagged C-terminal SII-tagged HDAC8 expressed in Escherichia coli (BL21) DE3 pLysS cells assessed as residual activity at 50 uM using BocLys(trifluoroacetyl)-AMC as substrate incubated for 30 mins by fluorescence assay relative to control
T1 sequence (whole entry): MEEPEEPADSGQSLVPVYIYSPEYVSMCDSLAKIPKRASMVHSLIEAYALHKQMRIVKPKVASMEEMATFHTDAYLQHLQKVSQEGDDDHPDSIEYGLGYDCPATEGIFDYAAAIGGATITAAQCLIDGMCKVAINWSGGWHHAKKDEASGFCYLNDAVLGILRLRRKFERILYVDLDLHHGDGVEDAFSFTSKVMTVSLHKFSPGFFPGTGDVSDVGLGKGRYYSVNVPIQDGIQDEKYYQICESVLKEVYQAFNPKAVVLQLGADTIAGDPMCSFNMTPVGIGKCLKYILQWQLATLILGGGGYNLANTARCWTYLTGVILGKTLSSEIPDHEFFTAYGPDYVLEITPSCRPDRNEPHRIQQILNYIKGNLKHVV
In short: (§1)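 Catalytic-domain HDAC4 (His6-SUMO/SII-tagged) and full-length codon-optimized human HDAC8 were expressed in E. coli BL21 DE3 pLysS from pET14b. Both were assayed in a two-step fluorogenic format with Boc-Lys(trifluoroacetyl)-AMC, followed by trypsin development. Compounds were screened first at 50 µM for residual activity.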

[2] = Cytotoxicity against HUVEC cells assessed as reduction in cell viability after 96 hrs by MTT assay; conditions: human
[3] = biological target: T2, Histone deacetylase 4 (Homo sapiens, UniProt P56524); assay: Inhibition of recombinant human N-terminal His6-SUMO-tagged C-terminal SII-tagged HDAC4 expressed in Escherichia coli (BL21) DE3 pLysS cells using BocLys(trifluoroacetyl)-AMC as substrate incubated for 30 mins by fluorescence assay; in short: as §1
[4] = biological target: T3, Histone deacetylase 8 (Homo sapiens, UniProt Q9BY41); assay: Inhibition of recombinant human N-terminal His6-SUMO-tagged C-terminal SII-tagged HDAC8 expressed in Escherichia coli (BL21) DE3 pLysS cells using BocLys(trifluoroacetyl)-AMC as substrate incubated for 30 mins by fluorescence assay; in short: as §1
T3 sequence (Q9BY41 whole entry): T1 sequence (whole entry)

[5] = biological target: T2, Histone deacetylase 4; assay: Inhibition of recombinant human N-terminal His6-SUMO-tagged C-terminal SII-tagged HDAC4 expressed in Escherichia coli (BL21) DE3 pLysS cells assessed as residual activity at 50 uM using BocLys(trifluoroacetyl)-AMC as substrate incubated for 30 mins by fluorescence assay relative to control; in short: as §1
[6] = biological target: Vascular endothelial growth factor receptor 2 (Homo sapiens, UniProt P35968); assay: Inhibition of human VEGFR2 in HUVEC cells assessed as reduction in VEGFR2 phosphorylation at 10 uM incubated for 30 mins by anti-phospho VEGF Tyr 1175 antibody based assay relative to control; assay type: cell-based
In short: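 HUVECs were seeded at 4000–5000 per well in DMEM with 10% FCS for 12 h, then held 24 h in serum. Compound (10 µM) was added with serum for 30 min at 37 °C. Cells were fixed in 4% formaldehyde and probed with anti-phospho-VEGFR Tyr1175 (1:1000), then an HRP secondary (1:5000). TMB signal was stopped with 2N H2SO4 and read at 450 nm. Percent inhibition is normalized to control.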

[7] = system: K562; assay: Antiproliferative activity against human K562 cells assessed as reduction in cell viability after 48 hrs by MTT assay; assay type: functional, cell-based; conditions: K562, 48 h
In short: (§2)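 MCF-7, K562, A549 and HT-29 lines were seeded in 96-well plates and kept overnight at 37 °C, 5% CO2, 95% humidity. They were then exposed to six concentrations (100 to 2.5) for 48 h. After PBS washes, MTT was added for 4 h at 37 °C and formazan was dissolved in DMSO. Absorbance was read at 570 nm. Survival is mean OD of treated wells over the negative control, and IC50 was derived from that.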

[8] = system: HT-29; assay: Antiproliferative activity against human HT-29 cells assessed as reduction in cell viability after 48 hrs by MTT assay; assay type: functional, cell-based; conditions: HT-29, 48 h; in short: as §2

T2 sequence (P56524 whole entry): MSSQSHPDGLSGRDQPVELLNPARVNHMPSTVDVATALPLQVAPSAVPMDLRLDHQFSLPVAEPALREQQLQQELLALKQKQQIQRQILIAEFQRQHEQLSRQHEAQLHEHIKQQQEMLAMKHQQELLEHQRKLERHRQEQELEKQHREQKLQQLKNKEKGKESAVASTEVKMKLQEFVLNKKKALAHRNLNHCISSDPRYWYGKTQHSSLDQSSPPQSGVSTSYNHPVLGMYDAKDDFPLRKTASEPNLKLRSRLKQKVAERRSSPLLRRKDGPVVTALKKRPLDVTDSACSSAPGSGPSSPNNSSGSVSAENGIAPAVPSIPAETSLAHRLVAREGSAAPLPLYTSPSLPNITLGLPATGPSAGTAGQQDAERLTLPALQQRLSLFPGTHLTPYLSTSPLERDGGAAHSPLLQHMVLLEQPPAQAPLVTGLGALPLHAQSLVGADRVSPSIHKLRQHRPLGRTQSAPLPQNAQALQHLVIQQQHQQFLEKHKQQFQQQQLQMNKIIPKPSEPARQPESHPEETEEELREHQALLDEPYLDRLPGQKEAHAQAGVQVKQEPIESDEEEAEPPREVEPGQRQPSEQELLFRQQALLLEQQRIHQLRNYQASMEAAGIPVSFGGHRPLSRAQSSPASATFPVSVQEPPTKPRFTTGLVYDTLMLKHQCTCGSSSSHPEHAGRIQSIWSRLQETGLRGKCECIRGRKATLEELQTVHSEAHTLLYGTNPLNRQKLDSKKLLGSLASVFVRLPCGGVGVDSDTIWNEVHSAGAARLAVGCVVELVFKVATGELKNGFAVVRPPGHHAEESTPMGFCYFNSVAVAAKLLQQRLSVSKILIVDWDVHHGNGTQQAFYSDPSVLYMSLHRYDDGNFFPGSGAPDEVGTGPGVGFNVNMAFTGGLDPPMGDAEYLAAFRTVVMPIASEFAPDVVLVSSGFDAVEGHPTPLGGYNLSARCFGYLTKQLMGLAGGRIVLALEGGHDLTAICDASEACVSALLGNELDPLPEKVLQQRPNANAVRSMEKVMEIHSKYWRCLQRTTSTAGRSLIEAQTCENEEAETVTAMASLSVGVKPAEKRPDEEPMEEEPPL
Chain of Vascular endothelial growth factor receptor 2 (P35968 whole entry): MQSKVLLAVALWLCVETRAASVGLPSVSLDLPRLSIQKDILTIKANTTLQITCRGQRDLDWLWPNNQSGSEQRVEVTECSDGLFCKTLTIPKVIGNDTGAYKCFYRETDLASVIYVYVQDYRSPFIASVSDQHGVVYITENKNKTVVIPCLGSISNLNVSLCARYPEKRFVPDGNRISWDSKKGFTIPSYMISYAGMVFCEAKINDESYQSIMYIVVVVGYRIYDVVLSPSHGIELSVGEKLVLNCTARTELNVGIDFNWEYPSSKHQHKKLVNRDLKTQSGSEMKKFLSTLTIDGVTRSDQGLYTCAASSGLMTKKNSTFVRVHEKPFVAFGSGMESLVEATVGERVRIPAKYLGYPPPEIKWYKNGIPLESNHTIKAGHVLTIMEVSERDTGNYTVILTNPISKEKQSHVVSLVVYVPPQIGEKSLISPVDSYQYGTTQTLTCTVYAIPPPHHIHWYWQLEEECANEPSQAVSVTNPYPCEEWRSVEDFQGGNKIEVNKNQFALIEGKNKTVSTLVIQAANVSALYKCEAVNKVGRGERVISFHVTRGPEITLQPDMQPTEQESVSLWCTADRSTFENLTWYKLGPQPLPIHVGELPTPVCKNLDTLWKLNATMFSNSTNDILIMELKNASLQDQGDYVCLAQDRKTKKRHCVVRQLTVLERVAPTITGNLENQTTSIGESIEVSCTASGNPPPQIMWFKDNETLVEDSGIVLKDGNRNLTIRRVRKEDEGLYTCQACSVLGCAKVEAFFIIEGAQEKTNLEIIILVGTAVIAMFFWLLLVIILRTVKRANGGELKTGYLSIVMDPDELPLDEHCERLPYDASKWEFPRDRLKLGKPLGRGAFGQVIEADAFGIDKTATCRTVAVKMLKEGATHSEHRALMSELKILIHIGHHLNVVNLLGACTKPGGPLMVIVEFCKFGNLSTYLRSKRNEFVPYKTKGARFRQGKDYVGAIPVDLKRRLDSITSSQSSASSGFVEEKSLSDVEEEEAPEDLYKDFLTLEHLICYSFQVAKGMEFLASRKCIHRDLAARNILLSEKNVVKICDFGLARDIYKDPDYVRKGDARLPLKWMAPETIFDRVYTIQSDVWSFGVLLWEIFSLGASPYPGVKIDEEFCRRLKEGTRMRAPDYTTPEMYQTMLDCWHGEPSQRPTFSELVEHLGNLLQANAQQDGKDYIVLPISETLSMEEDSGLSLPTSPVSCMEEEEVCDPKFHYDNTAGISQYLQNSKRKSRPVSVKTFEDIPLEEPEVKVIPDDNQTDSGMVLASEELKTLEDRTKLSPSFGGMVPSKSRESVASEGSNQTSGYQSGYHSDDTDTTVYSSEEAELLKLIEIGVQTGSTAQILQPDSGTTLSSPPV

Structure (SMILES)	Activity [1]	IC50 at 96 h [2]	IC50 [3]	IC50 [4]	Activity [5]	inhibition [6]	IC50 [7]	IC50 [8]
O=C1NC(=O)/C(=C\c2ccc(OCC(=O)N3N=C(c4ccccc4)CC3c3ccc(C(F)(F)F)cc3)cc2)S1 (centres undefined)	8.2%	> 10000 nM	1000 nM	16000 nM	12%			
Cc1ccc(C2CC(c3ccc(F)cc3)=NN2C(=O)COc2ccc(/C=C3/SC(=O)NC3=O)cc2)cc1 (centres undefined)	81%		1800 nM	> 50000 nM	10%			
O=C1NC(=O)/C(=C\c2ccc(OCC(=O)N3N=C(c4ccc(F)cc4)CC3c3ccc(F)cc3)cc2)S1 (centres undefined)	61%	> 10000 nM	1400 nM	> 50000 nM	3.3%			
O=C1NC(=O)/C(=C\c2ccc(OCC(=O)N3N=C(c4ccc(F)cc4)CC3c3ccccc3Cl)cc2)S1 (centres undefined)	28%		1100 nM	> 50000 nM	3.3%			
O=C1NC(=O)/C(=C\c2ccc(OCC(=O)N3N=C(c4ccc(F)cc4)CC3c3ccc(C(F)(F)F)cc3)cc2)S1 (centres undefined)	81%	6000 nM	1300 nM	> 50000 nM	9.2%	48.7%		
Cc1ccc(C2CC(c3ccc(F)cc3F)=NN2C(=O)COc2ccc(/C=C3/SC(=O)NC3=O)cc2)cc1 (centres undefined)	69%	> 10000 nM	1500 nM	> 50000 nM	9.4%			
O=C1NC(=O)/C(=C\c2ccc(OCC(=O)N3N=C(c4ccccc4)CC3c3ccccc3)cc2)S1 (centres undefined)	39%		1600 nM	20000 nM	11%			
Cc1ccc(C2CC(c3ccccc3)=NN2C(=O)COc2ccc(/C=C3/SC(=O)NC3=O)cc2)cc1 (centres undefined)	36%		1200 nM	31000 nM	4.6%			
O=C1NC(=O)/C(=C\c2ccc(OCC(=O)N3N=C(c4ccccc4)CC3c3ccc(Br)cc3)cc2)S1 (centres undefined)	21%		1200 nM	35000 nM	7%			
O=C1NC(=O)/C(=C\c2ccc(OCC(=O)N3N=C(c4ccc(F)cc4)CC3c3ccc(F)cc3F)cc2)S1 (centres undefined)	63%		1600 nM	> 50000 nM	10%			
O=C1NC(=O)/C(=C\c2ccc(OCC(=O)N3N=C(c4ccc(F)cc4F)CC3c3ccco3)cc2)S1 (centres undefined)	100%		15000 nM	> 50000 nM	22%			
O=C1NC(=O)/C(=C\c2ccc(OCC(=O)N3N=C(c4ccccc4)CC3c3ccccc3Cl)cc2)S1 (centres undefined)	27%	2000 nM	1200 nM	29000 nM	14%	49%		
O=C1NC(=O)/C(=C\c2ccc(OCC(=O)N3N=C(c4ccc(F)cc4)CC3c3ccccc3)cc2)S1 (centres undefined)	58%	> 10000 nM	4200 nM	> 50000 nM	10%			
O=C1NC(=O)/C(=C\c2ccc(OCC(=O)N3N=C(c4ccc(F)cc4F)CC3c3ccc(F)cc3)cc2)S1 (centres undefined)	69%		1500 nM	> 50000 nM	10%			
O=C1NC(=O)/C(=C\c2ccc(OCC(=O)N3N=C(c4ccccc4)CC3c3ccc(F)cc3)cc2)S1 (centres undefined)	26%		1700 nM	26000 nM	2.5%			
CC(=O)O[C@H]1C(=O)[C@@]2(C)[C@H]([C@H](OC(=O)c3ccccc3)[C@]3(O)C[C@H](OC(=O)[C@H](O)[C@@H](NC(=O)c4ccccc4)c4ccccc4)C(C)=C1C3(C)C)[C@]1(OC(C)=O)CO[C@@H]1C[C@@H]2O [PACLITAXEL]							290 nM	280 nM
O=C1NC(=O)/C(=C\c2ccc(OCC(=O)N3N=C(c4ccccc4)CC3c3ccc(F)cc3F)cc2)S1 (centres undefined)	33%		2200 nM	34000 nM	17%			
